Results on five compounds are retold here after ChEMBL document CHEMBL3751698, “5,7-Disubstituted-[1,2,4]triazolo[1,5-a][1,3,5]triazines as pharmacological tools to explore the antagonist selectivity profiles toward adenosine receptors” (Eur J Med Chem, 2016).

What is called Ki is a dissociation constant, usually derived from enzyme kinetics or from competition with a known ligand. A word on the IC50: it is the point on the concentration scale where inhibition reaches its midpoint.

The species entered for test [1] is Homo sapiens. The test can be described thus: Selectivity index, ratio of Ki for human A1 adenosine receptor to Ki for human A2A adenosine receptor.
In test [2] the target is T1, Adenosine receptor A1 (Homo sapiens, UniProt P30542).
T1 sequence (P30542 whole entry): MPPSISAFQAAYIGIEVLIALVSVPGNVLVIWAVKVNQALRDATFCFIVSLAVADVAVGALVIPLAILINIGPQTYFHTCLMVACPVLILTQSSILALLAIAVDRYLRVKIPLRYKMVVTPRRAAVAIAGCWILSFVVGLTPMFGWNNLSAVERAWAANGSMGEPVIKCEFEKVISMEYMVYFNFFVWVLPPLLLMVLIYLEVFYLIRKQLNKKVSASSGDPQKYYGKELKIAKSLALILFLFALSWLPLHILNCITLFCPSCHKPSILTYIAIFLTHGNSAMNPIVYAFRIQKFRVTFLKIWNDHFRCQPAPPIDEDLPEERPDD
Description: Displacement of [3H]CCPA from human A1 adenosine receptor expressed in CHO cell membranes. Conditions: read-out: Ki. Summed up:
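Membranes from stably transfected CHO cells (1,000 x g spin to clear nuclei and debris, then 100,000 x g pellet), resuspended in binding buffer and frozen. Competition against 1 nM [3H]CCPA; nonspecific binding defined with 1 mM theophylline. Ki calculated from competition curves.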

The species named for test [3] is Homo sapiens. Description: Selectivity index, ratio of Ki for human A3 adenosine receptor to Ki for human A2A adenosine receptor.
The target in test [4] is T2, Adenosine receptor A2b (Homo sapiens, UniProt P29275).
T2 sequence (P29275 whole entry): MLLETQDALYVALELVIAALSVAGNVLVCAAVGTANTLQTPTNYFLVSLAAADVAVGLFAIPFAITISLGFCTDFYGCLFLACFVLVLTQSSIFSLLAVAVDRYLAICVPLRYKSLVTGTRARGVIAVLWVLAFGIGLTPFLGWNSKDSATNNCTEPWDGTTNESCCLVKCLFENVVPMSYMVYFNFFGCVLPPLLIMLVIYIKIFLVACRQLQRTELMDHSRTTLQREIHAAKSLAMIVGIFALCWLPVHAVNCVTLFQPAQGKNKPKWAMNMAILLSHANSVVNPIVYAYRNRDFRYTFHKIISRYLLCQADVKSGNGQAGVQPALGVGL
Description: Antagonist activity at human A2B adenosine receptor expressed in CHO cell membranes assessed as inhibition of NECA stimulated adenylyl cyclase activity. Format: functional, cell-based. In a few lines:
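CHO cells stably expressing hA2B; crude membranes from a single high-speed spin, resuspended in 50 mM Tris/HCl pH 7.4 and used fresh. Incubated 20 min with about 150,000 cpm [α-32P]ATP in a mixture without EDTA and NaCl. IC50 for inhibition of NECA-stimulated cyclase obtained by Hill equation fit.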

The target in test [5] is T3, Adenosine receptor A3 (Homo sapiens, UniProt P0DMS8).
T3 sequence (P0DMS8 whole entry): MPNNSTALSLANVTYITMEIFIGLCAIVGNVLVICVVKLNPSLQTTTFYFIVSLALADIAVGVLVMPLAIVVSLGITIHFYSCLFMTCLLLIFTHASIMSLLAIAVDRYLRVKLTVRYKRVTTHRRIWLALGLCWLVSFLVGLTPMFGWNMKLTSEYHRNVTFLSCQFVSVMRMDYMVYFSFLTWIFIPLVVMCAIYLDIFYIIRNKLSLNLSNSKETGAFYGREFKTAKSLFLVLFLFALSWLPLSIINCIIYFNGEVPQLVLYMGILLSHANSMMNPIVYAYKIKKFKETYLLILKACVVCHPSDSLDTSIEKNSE
Description: Displacement of [3H]HEMADO from human A3 adenosine receptor expressed in CHO cell membranes. Summed up:
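Two-step centrifugation (1,000 x g, then 100,000 x g) of stably transfected CHO cells gave the membranes. Displacement of 1 nM [3H]HEMADO; nonspecific binding taken with 100 µM R-PIA. Ki computed from competition data.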
Background: In a radioligand displacement assay an active substance lowers the binding of a labelled ligand.

In test [6] the target is Adenosine receptor A2a (Homo sapiens, UniProt P29274). Description: Displacement of [3H]NECA from human A2A adenosine receptor expressed in CHO cell membranes. Summed up: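 Crude membranes from stably transfected CHO cells, prepared by a two-step spin (1,000 x g, then 100,000 x g). Competition with 10 nM [3H]NECA, with nonspecific binding measured in presence of 100 µM R-PIA. Ki derived from competition experiments.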
Adenosine receptor A2a, sequence (P29274 whole entry): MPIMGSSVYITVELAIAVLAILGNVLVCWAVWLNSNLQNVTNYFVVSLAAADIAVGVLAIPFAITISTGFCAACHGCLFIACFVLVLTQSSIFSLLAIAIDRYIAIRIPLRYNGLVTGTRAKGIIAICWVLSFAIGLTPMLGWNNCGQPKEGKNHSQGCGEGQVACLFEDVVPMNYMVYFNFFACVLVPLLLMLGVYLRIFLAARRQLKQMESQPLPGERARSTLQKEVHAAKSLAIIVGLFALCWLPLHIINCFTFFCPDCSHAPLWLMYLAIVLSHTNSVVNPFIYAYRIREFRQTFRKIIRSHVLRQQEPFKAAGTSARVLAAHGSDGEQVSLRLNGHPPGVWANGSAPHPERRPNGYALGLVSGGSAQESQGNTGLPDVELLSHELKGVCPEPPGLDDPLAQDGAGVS

Some results are limits rather than exact numbers.

For `CC(C)Nc1nc(NC2CCCCC2)n2nc(-c3ccco3)nc2n1`, the Ratio Ki in test [1] worked out at 2.02; in test [3], 0.26. Further, the Ki is 801 nM in test [2], 105 nM in test [5] and 397 nM in test [6]. The IC50 in test [4] is above 30000 nM.
As to `O=C(Nc1ccccc1)Nc1nc(NCc2ccccc2)nc2nc(-c3ccco3)nn12`, the Ratio Ki was 216 in test [1] and 20.6 in test [3]. Further, the inhibitory constant (Ki) in test [2] was 311 nM; in test [5] it was 29.7 nM; in test [6], 1.44 nM. The IC50 in test [4] was 4360 nM.
`Fc1ccc(CNc2nc(NCc3ccccc3)nc3nc(-c4ccco4)nn23)cc1`: the Ratio Ki in test [1] stood at 68.3; in test [3] it was 3.45. The results for the Ki in test [2], in test [5] and in test [6] were 1490 nM, 75.3 nM and 21.8 nM, respectively. Besides, the IC50 in test [4] is above 30000 nM.
Take `Fc1ccc(CNc2nc(NCc3ccc(F)cc3)n3nc(-c4ccco4)nc3n2)cc1`: the Ratio Ki in test [1] is above 2290; in test [3], 2.82. The Ki was above 100000 nM in test [2], 123 nM in test [5] and 43.6 nM in test [6]. Moreover, in test [4], the IC50 is above 30000 nM.
`O=C(Nc1nc(NC2CCCCC2)nc2nc(-c3ccco3)nn12)c1ccccc1`: the values for the Ratio Ki in test [1] and in test [3] were 7.41 and 8.33, respectively. For the same compound, the Ki in test [2] is 7560 nM; in test [5], 8500 nM; in test [6], 1020 nM. In test [4], the IC50 is above 30000 nM.
